These results are taken from ChEMBL document CHEMBL1125768, “Peptide derivatives specific for a Plasmodium falciparum proteinase inhibit the human erythrocyte invasion by merozoites” (J Med Chem, 1991).

Square brackets hold non-standard residues; d marks the D form. Peptide text beside a SMILES is read from it. * marks the point of attachment. NH(9-Et-carbazol-3-yl) = CCn1c2ccccc2c2cc(N*)ccc21; X1 = O=C(C(O)C(O)C(O)C(O)CO)*; Boc = CC(C)(C)OC(=O)*; Sar = CNCC(=O)O

Test [1] deals with Plasmodium falciparum. As to the kind of experiment: In vitro inhibition of Plasmodium falciparum 68 neutral proteinase activity by reinvasion of red blood cells. The format is functional, organism-based. Summed up:
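Synchronized schizonts (44-48 h) from a 4-h synchronized culture, collected by Plasmagel, added to washed healthy erythrocytes at 5% hematocrit to 4-5% parasitemia, with peptide in complete medium with 5% serum. Incubated 4-6 h in a candle jar. New rings counted on Giemsa smears (5000 RBC). Inhibition = 100 − (R/R0 × 100). IC50 from 6-h runs, 5% initial segmenters, triplicate.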

Test [2] relates to Plasmodium falciparum. As to the kind of experiment: Inhibitory activity against Plasmodium falciparum 68 neutral proteinase. In kind it is functional. The settings on record: read-out: I50. Summed up:
(§1)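 Purified Pf 68 proteinase (FcR-3 schizonts; chromatofocusing then gel filtration; 20 μL extract). Inhibitors at 0.005-1 mM preincubated with 0.19 mM GlcA-Val-Leu-Gly-Lys-AEC in 50 mM Tris-HCl pH 7.4, then 30 min at 37 °C. Released AEC extracted into ethyl acetate, fluorescence read at ex 370/em 430 nm. Enzyme-free control for each inhibitor. I50 read from the activity-versus-concentration plot.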

For test [3], the system named is Plasmodium falciparum. The test is described as follows: Inhibitory activity against Plasmodium falciparum 68 neutral proteinase. The format is functional. Summed up: as §1
For test [4], the system named is Plasmodium falciparum. As to the kind of experiment: Relative rate of hydrolysis by Plasmodium falciparum 68 neutral proteinase. In kind it is functional. Summed up:
(§2)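 Pf 68 proteinase purified from FcR-3 schizonts, incubated with peptidyl-AEC substrates (0.5-2.0 mM) in 50 mM Tris-HCl pH 7.4, 30 min at 37 °C. Free AEC extracted into ethyl acetate, fluorescence read at ex 370/em 430 nm. A 10 μg/mL trypsin total-release digest served as reference. Km and rates from Lineweaver-Burk plots; Vrel is the rate relative to S-1.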

Test [5] concerns Plasmodium falciparum. The test is described as follows: Substrate affinity for Plasmodium falciparum 68 neutral proteinase. In kind it is functional. Summed up:
as §2

Test [6] concerns Plasmodium falciparum. The test is described as follows: Reaction velocity for Plasmodium falciparum 68 neutral proteinase. The format is functional. Summed up:
as §2

As to `CCN(CC)C(=O)[C@H](CCCCN)NC(=O)CNC(=O)[C@H](CC(C)C)NC(=O)[C@@H](NC(=O)[C@H](O)[C@@H](O)[C@H](O)[C@H](O)CO)C(C)C`, the results for the IC50 in test [1] and in test [2] were over 10000 µM and over 2000 µM, respectively. Further, in test [3], the inhibition constant (Ki) – broadly, the dissociation constant of the complex between target and ligand, obtained from inhibition or displacement – was over 2500 µM.

Take `CCn1c2ccccc2c2cc(NC(=O)[C@H](CCCN=C(N)N)NC(=O)CNC(=O)[C@H](CC(C)C)NC(=O)[C@@H](NC(=O)C(O)C(O)C(O)C(O)CO)C(C)C)ccc21` (some centres not stated) (X1-VLGR-{NH(9-Et-carbazol-3-yl)}): the Vrel in test [4] is reported as 89. Moreover, the Km (commonly the concentration of substrate that gives half-maximal velocity) in test [5] is 400 µM.

For `CCn1c2ccccc2c2cc(NC(=O)[C@H](CCCN=C(N)N)NC(=O)CNC(=O)[C@H](CO)NC(=O)C(O)C(O)C(O)C(O)CO)ccc21` (some centres not stated), in test [4], the Vrel was under 3. The Km in test [5] is over 10000 µM.

`CCNC(=O)CNC(=O)[C@H](CCCN=C(N)N)NC(=O)[C@@H]1CCCN1C(=O)[C@H](CC(=O)O)NC(=O)OC(C)(C)C` (Boc-DPRG-NHEt): in test [2], the IC50 was over 2000 µM. This compound also returned a Ki in test [3] of over 2500 µM.

For the compound `CCNC(=O)[C@H](C)NC(=O)CNC(=O)[C@H](CC(C)C)NC(=O)[C@@H](NC(=O)[C@H](O)[C@@H](O)[C@H](O)[C@H](O)CO)C(C)C`, the IC50 is over 10000 µM in test [1] and over 2000 µM in test [2]. Further, the Ki in test [3] is over 2500 µM.

In the case of `CCn1c2ccccc2c2cc(NC(=O)[C@H](CCCCN)NC(=O)CNC(=O)[C@H](CC(C)C)NC(=O)[C@H](CO)NC(=O)C(O)C(O)C(O)C(O)CO)ccc21` (some centres not stated) (X1-SLGK-{NH(9-Et-carbazol-3-yl)}), in test [4], the Vrel is recorded as 17. In addition, in test [5], the Km is 1140 µM.

In test [4], `CCn1c2ccccc2c2cc(NC(=O)[C@H](CCCCN)NC(=O)CNC[C@H](CC(C)C)NC(=O)[C@H](N)C(C)C)ccc21` gave a Vrel of under 3. The Km in test [5] was over 10000 µM.

Take `CCn1c2ccccc2c2cc(NC(=O)[C@H](CCCCN)NC(=O)CN(C)C(=O)[C@H](CC(C)C)NC(=O)[C@@H](NC(=O)C(O)C(O)C(O)C(O)CO)C(C)C)ccc21` (some centres not stated) (X1-VL[Sar]K-{NH(9-Et-carbazol-3-yl)}): in test [4], the Vrel was determined as 80. Also, the Km in test [5] stood at 1670 µM.

For `CC(C)C[C@H](NC(=O)[C@@H](NC(=O)[C@H](O)[C@@H](O)[C@H](O)[C@H](O)CO)C(C)C)C(=O)NCC(=O)N[C@@H](CCCCN)C(=O)NC(CO)CO`, the IC50 in test [2] came out at 1500 µM. Also, the affinity in test [3], expressed as Ki, was 1460 µM.

As to `CCn1c2ccccc2c2cc(NC(=O)[C@H](CCCCN)NC(=O)CNC(=O)[C@@H](NC(=O)[C@@H](NC(=O)C(O)C(O)C(O)C(O)CO)C(C)C)[C@@H](C)O)ccc21` (some centres not stated) (X1-VTGK-{NH(9-Et-carbazol-3-yl)}), the Vrel in test [4] came to 26. Further, the Michaelis-Menten constant (Km) in test [5] worked out at 1250 µM.

Regarding `CC(C)C[C@H](NC(=O)[C@@H](NC(=O)[C@H](O)[C@@H](O)[C@H](O)[C@H](O)CO)C(C)C)C(=O)NCC(=O)N[C@@H](CCCCN)C(=O)O`, the IC50 in test [1] was over 10000 µM; in test [2], over 2000 µM. This compound also came in with a Ki in test [3] of over 2500 µM.

`CCNC(=O)CNC(=O)[C@H](CCCN=C(N)N)NC(=O)[C@H](Cc1ccccc1)NC(=O)[C@H](CC(=O)O)NC(C)=O` (Ac-DFRG-NHEt) displayed an IC50 in test [1] of over 10000 µM. This compound also yielded a Ki in test [3] of over 2500 µM.

With `CC(C)C[C@H](NC(=O)[C@@H](NC(=O)[C@H](O)[C@@H](O)[C@H](O)[C@H](O)CO)C(C)C)C(=O)NCC(=O)N[C@@H](CCCN=C(N)N)C(=O)N(C)CC(=O)O`, the IC50 in test [2] is 1000 µM. Moreover, in test [3], the affinity corresponds to a Ki of 1220 µM.

As to `CC(C)C[C@H](NC(=O)[C@@H](NC(=O)[C@H](O)[C@@H](O)[C@H](O)[C@H](O)CO)C(C)C)C(=O)NCC(=O)N[C@@H](CCCCN)C(=O)N(C)CC(=O)O`, the IC50 in test [2] amounted to 320 µM. In test [3], this compound showed a Ki of 250 µM.

Turning to `CCn1c2ccccc2c2cc(NC(=O)[C@H](CCCCN)NC(=O)CNC(=O)[C@H](CC(C)C)NC(=O)[C@@H](NC(=O)C(O)C(O)C(O)C(O)CO)C(C)C)ccc21` (some centres not stated) (X1-VLGK-{NH(9-Et-carbazol-3-yl)}), the Vm in test [6] is 35 uM ml-1. This compound also came in with a Vrel in test [4] of 100. Moreover, the Km in test [5] was found to be 380 µM.

In turn, `CC[C@H](C)[C@H](NC(=O)C(O)C(O)C(O)C(O)CO)C(=O)N[C@H](C(=O)NCC(=O)N[C@@H](CCCCN)C(=O)Nc1ccc2c(c1)c1ccccc1n2CC)C(C)C` (some centres not stated) (X1-IVGK-{NH(9-Et-carbazol-3-yl)}) returned a Vrel in test [4] of 43. The Km in test [5] came to 950 µM.

Regarding `CCn1c2ccccc2c2cc(NC(=O)[C@H](CCCCN)NC(=O)[C@H](C)NC(=O)[C@H](C)NC(=O)[C@H](C)NC(=O)C(O)C(O)C(O)C(O)CO)ccc21` (some centres not stated) (X1-AAAK-{NH(9-Et-carbazol-3-yl)}), in test [4], the Vrel was 29. Further, the Km in test [5] amounted to 5000 µM.

In test [4], `CCn1c2ccccc2c2cc(NC(=O)[C@H](CCCCN)NC(=O)CNC(=O)[C@H](CC(C)C)NC(=O)[C@@H](NC(=O)OC(C)(C)C)C(C)C)ccc21` (Boc-VLGK-{NH(9-Et-carbazol-3-yl)}) returned a Vrel of 11. For the same compound, in test [5], the Km was determined as 1140 µM.

`CC[C@H](C)[C@H](NC(=O)C(O)C(O)C(O)C(O)CO)C(=O)N[C@H](CNCC(=O)N[C@@H](CCCN=C(N)N)C(=O)Nc1ccc2c(c1)c1ccccc1n2CC)C(C)C` (some centres not stated) yielded a Vrel in test [4] of 3. The Km in test [5] was 6250 µM.

For `CCn1c2ccccc2c2cc(NC(=O)[C@H](CCCCN)NC(=O)CNC[C@@H](NC(=O)C(O)C(O)C(O)C(O)CO)C(C)O)ccc21` (some centres not stated), the Vrel in test [4] is recorded as 23. In addition, the Km in test [5] was found to be 5600 µM.

Regarding `CC(C)C[C@H](NC(=O)[C@@H](NC(=O)[C@H](O)[C@@H](O)[C@H](O)[C@H](O)CO)C(C)C)C(=O)NCC(=O)N[C@@H](CCCCN)C(=O)N1CCC[C@H]1C(=O)O`, the IC50 in test [2] is over 2000 µM. In test [3], this compound gave an inhibition constant (Ki) of over 2500 µM.

`CCn1c2ccccc2c2cc(NC(=O)[C@H](CCCCN)NC(=O)CNC(=O)[C@H](CC(C)C)NC(=O)[C@@H](NC(=O)C(O)C(O)C(O)C(O)CO)[C@@H](C)O)ccc21` (some centres not stated) (X1-TLGK-{NH(9-Et-carbazol-3-yl)}): the Vrel in test [4] stood at 74. Besides, the Michaelis-Menten constant (Km) in test [5] stood at 770 µM.

The compound `CCn1c2ccccc2c2cc(NC(=O)[C@H](CCCCN)NC(=O)CNC(=O)[C@H](COC(=O)c3ccccc3)NC(=O)C(O)C(O)C(O)C(O)CO)ccc21` (some centres not stated) registered a Vrel in test [4] of under 3. In addition, the Km in test [5] is over 10000 µM.

`CCn1c2ccccc2c2cc(NC(=O)[C@H](CCCCN)NC(=O)CNC(=O)[C@H](CO)NC(=O)C(O)C(O)C(O)C(O)CO)ccc21` (some centres not stated) yielded a Vrel in test [4] of 140. Moreover, the Km in test [5] was found to be 730 µM.

For `CCNC(=O)[C@H](CCCCN)NC(=O)CNC(=O)[C@H](CC(C)C)NC(=O)[C@@H](NC(=O)[C@H](O)[C@@H](O)[C@H](O)[C@H](O)CO)C(C)C`, the IC50 in test [1] was 900 µM; in test [2], 470 µM. For the same compound, the Ki in test [3] worked out at 480 µM.

As for `CC(C)C[C@H](NC(=O)[C@@H](NC(=O)[C@H](O)[C@@H](O)[C@H](O)[C@H](O)CO)C(C)C)C(=O)N(C)CC(=O)N[C@@H](CCCN=C(N)N)C(=O)N(C)CC(=O)O`, in test [2], the IC50 is 2000 µM. This compound displayed a Ki in test [3] of 2500 µM.
